Source: the array DNA melting data of Ke et al. (doi:10.1101/2024.01.08.574731)

How the values were obtained:
[1] = melting temperature; fluorescence melt of hairpins on a sequencing array, two-state fit, raised by 9.35 °C to match UV melts; conditions: sodium 0.088 M
How it was run: (§1)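 Bootstrapped two-state fits yielded melting temperature and folding enthalpy for library hairpins. Cy3 fluorescence, with annealed Cy3 and quencher oligos, was imaged on a sequenced MiSeq flow cell in 50 mM Na-HEPES pH 8.0, 25 mM NaCl in 2.5 °C steps up to 60 °C, and normalised to pre-quench Cy3 and to control constructs. Four replicates were combined by inverse variance, and fitted temperatures were raised by 9.35 °C to match UV melts.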

[2] = folding enthalpy; higher = less favourable; fluorescence melt of hairpins on a sequencing array, two-state fit; conditions: sodium 0.088 M
How it was run: as §1

Row | Sequence | Tm [1] [°C] | folding enthalpy [2] [kcal/mol]
1 | GGCTTCGGAAACGAGGCC (((.(((....))).))) | 58.8 | -46.7
2 | GGCTTGGGAAACCGAGTC (.((.((....)).)).) | 41.5 | -27.4
3 | GGCTTGGGAAACTAGGCC (((.(.(....).).))) | 39.4 | -28.4
4 | GGCTTTACGAAAGTAGCC (((..(((....)))))) | 45.5 | -27.7
5 | GGCTTTGCGAAAGCAGCC (((..(((....)))))) | 52.1 | -17.2
6 | GGCTTTGGAAACAAAGCC (((((((....))))))) | 68.3 | -34.1
7 | GGCTTTGGAAACAGAGCC ((((.((....)).)))) | 50.6 | -35.3
8 | GGGAAAGGAAACTTTCTC (.(((((....))))).) | 38.4 | -20.4
9 | GGGAAAGGAAACTTTTCC ((.((((....)))).)) | 40.6 | -27
10 | GGGAACGAAAGTTCCCCC ((((((....)))..))) | 68.4 | -9.06
11 | GGGAACGAAAGTTGACCC ((((((....)))..))) | 37.8 | -20.9
12 | GGGAACGAAAGTTGCCC ((((((....))).))) | 53 | -28.6
13 | GGGAACGAAAGTTGGCCC ((((((....)))..))) | 32 | -14.7
14 | GGGAACGAAAGTTGTCCC ((((((....)))..))) | 36.4 | -18.1
15 | GGGAACGAAAGTTTACCC ((((((....)))..))) | 34.1 | -21.1
16 | GGGAACGGAAACGTTCTC (.(((((....))))).) | 52.9 | -18.2
17 | GGGAAGACGAAAGTCCCC (((..(((....)))))) | 45.3 | -19.1
18 | GGGAAGCGAAAGCTACCC (((.(((....))).))) | 59.3 | -30.7
19 | GGGAAGCGAAAGCTCCC (((.(((....)))))) | 59.7 | -38.7
20 | GGGAAGGAAACTTCCC ((((((....)))))) | 58.1 | -31.8
21 | GGGAATGGAAACATTCTC (.(((((....))))).) | 44.9 | -24.2
22 | GGGAATGGAAACGTTTCC ((.((.(....).)).)) | 34.3 | -15.3
23 | GGGACAACGAAAGTTCCC (((..(((....)))))) | 39.4 | -22.4

Row | Sequence | Tm [1] [°C] | folding enthalpy [2] [kcal/mol]
24 | GGGACACGAAAGTGCCC (((.(((....)))))) | 60.9 | -24.1
25 | GGGACAGAAATGTCCC ((((((....)))))) | 64.1 | -29.3
26 | GGGACCGAAAGGTATCCC ((((((....)))..))) | 47.7 | -18.1
27 | GGGACCGAAAGGTGCCC ((((((....))).))) | 61 | -17.7
28 | GGGACCGAAAGGTGGCCC ((((((....)))..))) | 45.5 | -19
29 | GGGACCGAAAGGTTCCC ((((((....))).))) | 60.4 | -26.7
30 | GGGACGCCGAAAGGCCCC (((..(((....)))))) | 45.4 | -13.7
31 | GGGACGGGAAACCGTCTC (.(((((....))))).) | 56.5 | -20.2
32 | GGGACTCCGAAAGGACCC (((..(((....)))))) | 41.5 | -16
33 | GGGACTGAAAAGTCCC ((((((....)))))) | 68.3 | -33.7
34 | GGGACTGGAAACAGTCCC (((((((....))))))) | 69 | -37.8
35 | GGGACTGGAAACGGTCCC (((((.(....).))))) | 57.6 | -44.6
36 | GGGACTGGAAACGGTCTC (.(((.(....).))).) | 37.4 | -23.1
37 | GGGAGACGAAAGTCCCCC (((.(((....))).))) | 58.8 | -28.8
38 | GGGAGAGGAAACTCTTCC ((.((((....)))).)) | 45.5 | -30.7
39 | GGGAGCACGAAAGTGCCC (((..(((....)))))) | 59.1 | -10.6
40 | GGGAGCGAAAGCTAGCCC ((((((....)))..))) | 42.7 | -14.2
41 | GGGAGCGAAAGCTCGCCC ((((((....)))..))) | 52.7 | -11.6
42 | GGGAGCGAAAGCTGTCCC ((((((....)))..))) | 45.6 | -17.2
43 | GGGAGCGAAAGCTTGCCC ((((((....)))..))) | 39.4 | -12.2
44 | GGGAGGAAACTCCC (((((....))))) | 56 | -33.5
45 | GGGAGGCCGAAAGGCCCC (((..(((....)))))) | 56.6 | -9.7
46 | GGGAGTACGAAAGTACCC (((..(((....)))))) | 51.3 | -13.1

Row | Sequence | Tm [1] [°C] | folding enthalpy [2] [kcal/mol]
47 | GGGAGTCGAAAGACCCCC (((.(((....))).))) | 59.3 | -37.3
48 | GGGAGTGGAAACGCTCCC (((((.(....).))))) | 58 | -38.9
49 | GGGAGTGGAAACGTTCCC ((((..(....)..)))) | 36.2 | -16.5
50 | GGGAGTTCGAAAGAACCC (((..(((....)))))) | 47.9 | -18.2
51 | GGGATACGAAAGTACCC (((.(((....)))))) | 51.2 | -27.4
52 | GGGATAGGAAACTATCCC (((((((....))))))) | 59.2 | -42.8
53 | GGGATAGGAAACTGTCCC ((((.((....)).)))) | 49.4 | -35.9
54 | GGGATCACGAAAGTGCCC (((..(((....)))))) | 39.3 | -15.3
55 | GGGATCGAAAGATAACCC ((((((....)))..))) | 34.9 | -19.4
56 | GGGATCGAAAGATCACCC ((((((....)))..))) | 51.1 | -13.4
57 | GGGATCGAAAGATGCCC ((((((....))).))) | 50.3 | -46.8
58 | GGGATCGAAAGATGGCCC ((((((....)))..))) | 33.5 | -13.8
59 | GGGATCGCGAAAGCGCCC (((..(((....)))))) | 40.6 | -13.8
60 | GGGATCGGAAACGGTCCC ((((.((....)).)))) | 57.8 | -47.5
61 | GGGATGGCGAAAGCCCCC (((..(((....)))))) | 47.3 | -15.7
62 | GGGATGGGAAACCATCTC (.(((((....))))).) | 49.9 | -24.5
63 | GGGATGGGAAACCGTCCC ((((.((....)).)))) | 56.5 | -50.5
64 | GGGATTCCGAAAGGACCC (((..(((....)))))) | 40.3 | -16
65 | GGGATTCGAAAGAAGCCC (((.(((....))).))) | 63.5 | -34.7
66 | GGGATTGGAAACAACCCC (((.(((....))).))) | 42.4 | -28
67 | GGGATTGGAAACAGTCCC ((((.((....)).)))) | 48.8 | -31.5
68 | GGGCAAGGAAACTTACCC (((.(((....))).))) | 38.9 | -29.2
69 | GGGCACACGAAAGTGCCC (((..(((....)))))) | 67.3 | -30.4

Row | Sequence | Tm [1] [°C] | folding enthalpy [2] [kcal/mol]
70 | GGGCACGAAAGTGACCC ((((((....))).))) | 66.8 | -13.2
71 | GGGCACGAAAGTGACCCC ((((((....)))..))) | 68.5 | -10.3
72 | GGGCACGAAAGTGAGCCC ((((((....)))..))) | 56.7 | -32.9
73 | GGGCACGAAAGTGCTCCC ((((((....)))..))) | 53.1 | -9.92
74 | GGGCACGAAAGTGTCCC ((((((....))).))) | 65.1 | -16.5
75 | GGGCACGAAAGTGTCCCC ((((((....)))..))) | 65.1 | -12
76 | GGGCAGGCGAAAGCCCCC (((..(((....)))))) | 46 | -14.5
77 | GGGCAGGGAAACCCACCC (((..((....))..))) | 34.8 | -24.5
78 | GGGCAGGGAAACTTGCCC (((((.(....).))))) | 55.9 | -47.7
79 | GGGCAGTCGAAAGACCCC (((..(((....)))))) | 41.7 | -21.6
80 | GGGCATCGAAAGATTCCC (((.(((....))).))) | 47.5 | -27.7
81 | GGGCATTCGAAAGAACCC (((..(((....)))))) | 29.5 | -14.2
82 | GGGCCAACGAAAGTTCCC (((..(((....)))))) | 30.4 | -14.4
83 | GGGCCACGAAAGTGACCC (((.(((....))).))) | 64.4 | -40.5
84 | GGGCCAGGAAACCAGCCC ((((..(....)..)))) | 43.9 | -26.8
85 | GGGCCAGGAAACTGGTCC ((.((((....)))).)) | 61.9 | -35
86 | GGGCCCCGAAAGGGTCCC (((.(((....))).))) | 65.2 | -27.4
87 | GGGCCCGAAAGGGTACCC ((((((....)))..))) | 57.3 | -15.1
88 | GGGCCGGCGAAAGCCCCC (((..(((....)))))) | 51 | -11.2
89 | GGGCCTCGAAAGAGTCCC (((.(((....))).))) | 54.2 | -40.7
90 | GGGCGACCGAAAGGTCCC (((..(((....)))))) | 49.8 | -13
91 | GGGCGAGGAAACTCACCC (((.(((....))).))) | 49.6 | -41
